Measurements from different studies.
Each line is one published result; the experiments were not run side by side.
Matrix: plasma

CC(C)n1c(Nc2cccnc2)nc2cnc(Nc3ccc(N4CCN(C)CC4)cc3)nc21  AUC(0-inf) (male human; oral; 100 mg): 853 ng·h/mL
NC(=S)NN=Cc1ncccc1N  AUC(0-inf) (human; oral; 150 mg): 1030 ng·h/mL
Cc1ccc(C(=O)Nc2ccc(CN3CCN(C)CC3)c(C(F)(F)F)c2)cc1C#Cc1cnc2[nH]ncc2c1  AUC(0-t) (human; oral; 40 mg; single dose, healthy volunteers): 246 ng·h/mL
Cl.[2H]C([2H])([2H])CC(=O)c1cnc(NC(=O)C2CC2)cc1Nc1cccc(-c2ncn(C([2H])([2H])[2H])n2)c1OC  AUC (human; oral; 10 mg; multiple doses, once daily, steady state): 796 ng·h/mL
CC[C@H](C)CCCCC(=O)N[C@@H](CCN)C(=O)N[C@H](C(=O)N[C@@H](CCN)C(=O)N[C@H]1CCNC(=O)[C@H]([C@@H](C)O)NC(=O)[C@H](CCN)NC(=O)[C@H](CCN)NC(=O)[C@H](CC(C)C)NC(=O)[C@@H](Cc2ccccc2)NC(=O)[C@H](CCN)NC1=O)[C@@H](C)O  AUC(0-t) (human; intravenous; 0.75 mg/kg; single dose, infusion): 19600 ng·h/mL
CNC(=O)n1ccc2cc(Oc3ccnc(NC(=O)c4ccc(C5CCN(CCO)CC5)cc4)c3)c(OCCOC)cc21  AUC(0-inf) (human; oral; 35 mg; single dose, fasted, healthy volunteers): 128 ng·h/mL
Cn1cc(Nc2nc(N)nc(-c3cccc(-n4ccc5cc(C6CC6)cc(F)c5c4=O)c3CO)n2)cn1  AUC(0-t) (human; oral; 300 mg; single dose, fasted, healthy volunteers): 11500 ng·h/mL
CN1CC[C@@H](c2c(O)cc(O)c3c(=O)cc(-c4ccc(C(F)(F)F)cc4Cl)oc23)[C@@H]1CO  AUC(0-t) (human; oral; 150 mg; patients): 3760 ng·h/mL
COc1ccc([C@@H](O)c2cc(-c3ncnc4cc(N5CCOCC5)ccc34)c(F)cc2Cl)nn1  AUC(0-t) (human; oral; 400 mg; single dose, patients): 14100 ng·h/mL
